Assay results as given in ChEMBL document CHEMBL4368886, “Design, synthesis, and biological activity of novel ammonium salts containing sterically hindered phenolic fragment and phosphoryl group” (Medchemcomm, 2018).
In brackets after ≈: the same amount, converted by molar mass. Activity calls are given as the source filed them. No cut-off for these calls is given here.

Columns and labels:
Staphylococcus aureus [1] = experiment: Antimicrobial activity against Staphylococcus aureus 209p measured every 24 hrs for 5 days by two-fold serial dilution method; format: functional
Bacillus cereus [2] = experiment: Antimicrobial activity against Bacillus cereus ATCC 8035 measured every 24 hrs for 5 days by two-fold serial dilution method; format: functional
Escherichia coli [3] = experiment: Antimicrobial activity against Escherichia coli CDC F-50 measured every 24 hrs for 5 days by two-fold serial dilution method; format: functional
Pseudomonas aeruginosa [4] = experiment: Antimicrobial activity against Pseudomonas aeruginosa ATCC 9027 measured every 24 hrs for 5 days by two-fold serial dilution method; format: functional
Aspergillus niger [5] = experiment: Antimicrobial activity against Aspergillus niger BKMF-1119 measured after 14 days by two-fold serial dilution method; format: functional, organism-based
[6] = test system: Trichophyton mentagrophytes; experiment: Antimicrobial activity against Trichophyton mentagrophytes var. gypseum 1773 measured after 14 days by two-fold serial dilution method; format: functional
Candida albicans [7] = experiment: Antimicrobial activity against Candida albicans 855-653 measured after 14 days by two-fold serial dilution method; format: functional
Staphylococcus aureus [8] = experiment: Bactericidal activity against Staphylococcus aureus 209p measured after 4 hrs; format: functional
Summary of the method: (§1)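 Microbicidal (bactericidal/fungicidal) concentration, killing of microbial cells, determined per literature procedures; tests in duplicate, repeated twice.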

Bacillus cereus [9] = experiment: Bactericidal activity against Bacillus cereus ATCC 8035 measured after 4 hrs; format: functional; summary of the method: as §1
Escherichia coli [10] = experiment: Bactericidal activity against Escherichia coli CDC F-50 measured after 4 hrs; format: functional; summary of the method: as §1
Pseudomonas aeruginosa [11] = experiment: Bactericidal activity against Pseudomonas aeruginosa ATCC 9027 measured after 4 hrs; format: functional; summary of the method: as §1
Aspergillus niger [12] = experiment: Bactericidal activity against Aspergillus niger BKMF-1119 measured after 4 hrs; format: functional, organism-based; summary of the method: as §1
[13] = test system: Trichophyton mentagrophytes var. granulosum; experiment: Bactericidal activity against Trichophyton mentagrophytes var. granulosum 1773 measured after 4 hrs; format: functional; summary of the method: as §1
Candida albicans [14] = experiment: Bactericidal activity against Candida albicans 855-653 measured after 4 hrs; format: functional; summary of the method: as §1

Compound	MIC (Staphylococcus aureus [1])	MIC (Bacillus cereus [2])	MIC (Escherichia coli [3])	MIC (Pseudomonas aeruginosa [4])	MIC (Aspergillus niger [5])	MIC [6]	MIC (Candida albicans [7]; 855-653, 336 h) [µM]	MIC (Staphylococcus aureus [8])	MIC (Bacillus cereus [9]; ATCC 8035, 4 h) [µM]	MIC (Escherichia coli [10])	MIC (Pseudomonas aeruginosa [11])	MIC (Aspergillus niger [12])	MIC [13]	MIC (Candida albicans [14]; 855-653, 4 h) [µM]	MIC (Escherichia coli [10]; CDC F-50, 4 h) [µM]	MIC (Pseudomonas aeruginosa [11]; ATCC 9027, 4 h) [µM]	MIC (Candida albicans [14])	MIC (Candida albicans [7])	MIC (Bacillus cereus [9])
CCOP(=O)(OCC)C(NCC[N+](C)(C)Cc1ccccc1)c1cc(C(C)(C)C)c(O)c(C(C)(C)C)c1 (centres undefined)	51 µM	6.4 µM	inactive	inactive	inactive	inactive	177	407 µM	102	inactive	inactive	inactive	inactive	177					
CCCCCCCCCC[N+](C)(C)CCCNC(=O)CCc1cc(C(C)(C)C)c(O)c(C(C)(C)C)c1	1.5 µM	6.7 µM	26.8 µM	26.8 µM	inactive	inactive	0.9	3.3 µM	107			inactive	inactive	0.9	53.6	26.8			
CC(C)OP(=O)(OC(C)C)C(NCC[N+](C)(C)Cc1ccccc1)c1cc(C(C)(C)C)c(O)c(C(C)(C)C)c1 (centres undefined)	24.3 µM	48.8 µM	inactive	inactive	inactive	inactive	195	97.3 µM	48.8	inactive	inactive	inactive	inactive				inactive		
CC(C)OP(=O)(OC(C)C)C(NCCC[N+](C)(C)Cc1ccccc1)c1cc(C(C)(C)C)c(O)c(C(C)(C)C)c1 (centres undefined)	95.3 µM	95.3 µM	inactive	inactive	inactive	inactive		95.3 µM	95.3	inactive	inactive	inactive	inactive				inactive	inactive	
CCCCCCCCCCCC[N+](C)(C)CCCNC(=O)CCc1cc(C(C)(C)C)c(O)c(C(C)(C)C)c1	102 µM	206 µM	inactive	inactive	inactive	inactive		102 µM	206	inactive	inactive	inactive	inactive				inactive	inactive	
CCCCCCCCCCCCCCCC[N+](C)(C)CCNC(=O)CCc1cc(C(C)(C)C)c(O)c(C(C)(C)C)c1	95.7 µM	383 µM	inactive	inactive	inactive	inactive	383	inactive		inactive	inactive	inactive	inactive	383					inactive
CC[N+](C)(C)CCCNC(=O)CCc1cc(C(C)(C)C)c(O)c(C(C)(C)C)c1	inactive	inactive	inactive	inactive	inactive	inactive	265	inactive		inactive	inactive	inactive	inactive	265					inactive
CC[N+](C)(C)CCNC(c1cc(C(C)(C)C)c(O)c(C(C)(C)C)c1)P(=O)(OC(C)C)OC(C)C (centres undefined)	108 µM	216 µM	inactive	inactive	inactive	inactive	432	108 µM	216	inactive	inactive	inactive	inactive				inactive		
CC[N+](C)(C)CCCNC(c1cc(C(C)(C)C)c(O)c(C(C)(C)C)c1)P(=O)(OC(C)C)OC(C)C (centres undefined)	105 µM	105 µM	inactive	inactive	inactive	inactive	422	105 µM	421	inactive	inactive	inactive	inactive	422					
CCCCCCCCCC[N+](C)(C)CCNC(=O)CCc1cc(C(C)(C)C)c(O)c(C(C)(C)C)c1	1.6 µM	6.8 µM	27.4 µM	27.4 µM	inactive	inactive	3.3	1.6 µM	55			inactive	inactive	6.9	55	55			
CCCCCCCC[N+](C)(C)CCNC(=O)CCc1cc(C(C)(C)C)c(O)c(C(C)(C)C)c1	29 µM	58 µM	inactive	inactive	inactive	inactive	29	29 µM	58	inactive	inactive	inactive	inactive	29					
CCCCCCCCCCCC[N+](C)(C)CCNC(c1cc(C(C)(C)C)c(O)c(C(C)(C)C)c1)P(=O)(OCC)OCC (centres undefined)	45.2 µM	361 µM	inactive	inactive	inactive	inactive	45.2	45.2 µM	361	inactive	inactive	inactive	inactive	45.2					
CC[N+](C)(C)CCNC(=O)CCc1cc(C(C)(C)C)c(O)c(C(C)(C)C)c1	inactive	inactive	inactive	inactive	inactive	inactive	68.5	inactive		inactive	inactive	inactive	inactive				inactive		inactive
CCCCCCCCCCCC[N+](C)(C)CCNC(=O)CCc1cc(C(C)(C)C)c(O)c(C(C)(C)C)c1	52.4 µM	419 µM	inactive	inactive	inactive	inactive	419	52.4 µM	419	inactive	inactive	inactive	inactive	419					
CCCCCCCCCCCCCCCC[N+](C)(C)CCCNC(=O)CCc1cc(C(C)(C)C)c(O)c(C(C)(C)C)c1	47 µM	375 µM	inactive	inactive	inactive	inactive	187	inactive	375	inactive	inactive	inactive	inactive	375					
CCCCCCCCCCCC[N+](C)(C)CCCNC(c1cc(C(C)(C)C)c(O)c(C(C)(C)C)c1)P(=O)(OCC)OCC (centres undefined)	22 µM	177 µM	inactive	inactive	inactive	inactive	44.3	22 µM	177	inactive	inactive	inactive	inactive	44.3					
CCn1cc(C(=O)O)c(=O)c2cc(F)c(N3CCNCC3)cc21 [NORFLOXACIN]	7.5 µM (≈ 2.4 µg/mL)	25 µM (≈ 7.98 µg/mL)	4.7 µM (≈ 1.5 µg/mL)	9.4 µM (≈ 3 µg/mL)				7.5 µM (≈ 2.4 µg/mL)	50 (≈ 16 µg/mL)						4.7 (≈ 1.5 µg/mL)	48.8 (≈ 15.6 µg/mL)			
CCOP(=O)(OCC)C(NCCC[N+](C)(C)Cc1ccccc1)c1cc(C(C)(C)C)c(O)c(C(C)(C)C)c1 (centres undefined)	99.5 µM	24.8 µM	inactive	inactive	inactive	inactive	199	199 µM	24.8	inactive	inactive	inactive	inactive	199					
O=C(N[C@H](CO)[C@H](O)c1ccc([N+](=O)[O-])cc1)C(Cl)Cl [CHLORAMPHENICOL]	193 µM (≈ 62.4 µg/mL)	193 µM (≈ 62.4 µg/mL)	386 µM (≈ 125 µg/mL)																
